This note sets out measurements from ChEMBL document CHEMBL4004830 (J Med Chem, 2017).

Activity calls are given as the source filed them. The rule behind the calls is not given here. Where only a bound is given, the exact number is not on record here.

Assay [1] has as its system MV4-11. In words: Cell cycle arrest in human MV4-11 cells assessed as accumulation at S phase at 0.40 uM after 24 hrs by propidium iodide staining based flow cytometry (reference value: 19.07%). The assay is classed as functional.
Assay [2] has as its target Dual specificity tyrosine-phosphorylation-regulated kinase 1A (Rattus norvegicus) (UniProt Q63470). The experiment in a line: Inhibition of recombinant rat N-terminal GST-tagged DYRK1A (1 to 499 amino acid residues) expressed in Escherichia coli assessed as residual activity at 10 uM; values are per cent of control.
The test system of assay [3] is MV4-11. In words: Cell cycle arrest in human MV4-11 cells assessed as accumulation at G1 phase at 0.04 uM after 24 hrs by propidium iodide staining based flow cytometry (reference value: 61.01%). Type of assay: functional. Background: A flow cytometer gives signals particle by particle.
Assay [4] deals with MV4-11. The experiment in a line: Cell cycle arrest in human MV4-11 cells assessed as accumulation at sub-G1 phase at 0.20 uM after 24 hrs by propidium iodide staining based flow cytometry (reference value: 1.99%). Type of assay: functional.
For assay [5], the system named is MV4-11. In words: Cell cycle arrest in human MV4-11 cells assessed as accumulation at G1 phase after 24 hrs by propidium iodide staining based flow cytometry. The assay is classed as functional.
The subject of a further assay is MDA-MB-453. In words: Growth inhibition of human MDA-MB-453 cells after 72 hrs by MTT assay. The settings on record: MDA-MB-453, 72 h. The assay is classed as functional. Put shortly: (§1)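 72 h antiproliferation assay, resazurin read-out for MV4-11 and MTT read-out for MDA-MB-453; values from at least two replicates.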
On the technique in general: Tetrazolium assays rely on reduction of a dye to a coloured formazan, in cell work by metabolically active cells.

For a further assay, the species on record is Homo sapiens. In words: Inhibition of SGK (unknown origin) assessed as residual activity at 10 uM; values are per cent of control.
The target of the next assay is CDK2/Cyclin A2 (Homo sapiens, UniProt P24941). The experiment in a line: (§2) Inhibition of CDK2/cyclin A (unknown origin) in presence of [gamma-33P]-ATP […]. Type of assay: protein-complex assay. Particulars: read-out: Ki(app).
The target in assay [6] is Serine/threonine-protein kinase pim-1 (Homo sapiens) (UniProt P11309). In words: Inhibition of recombinant full-length human N-terminal GST-tagged Pim-1 expressed in Escherichia coli assessed as residual activity at 10 uM; values are per cent of control.
The test system of assay [7] is MV4-11. In words: Cell cycle arrest in human MV4-11 cells assessed as accumulation at sub-G1 phase at 0.40 uM after 24 hrs by propidium iodide staining based flow cytometry (reference value: 1.99%). The assay is classed as functional.
The target in assay [8] is Death-associated protein kinase 1 (Homo sapiens) (UniProt P53355). In words: Inhibition of recombinant human N-terminal GST-tagged DAPK1 (1 to 296 amino acid residues) expressed in baculovirus infected Sf21 cells assessed as residual activity at 10 uM; values are per cent of control.
In assay [9] the test system is MV4-11. The experiment in a line: Cell cycle arrest in human MV4-11 cells assessed as accumulation at sub-G1 phase at 0.04 uM after 24 hrs by propidium iodide staining based flow cytometry (reference value: 1.99%). The assay is classed as functional.
The target in assay [10] is Cyclin-dependent kinase 7/ cyclin H (Homo sapiens, UniProt P50613). The experiment in a line: (§3) Inhibition of CDK7/cyclin H (unknown origin) in presence of [gamma-33P]-ATP […]. Type of assay: protein-complex assay. The settings on record: read-out: Ki(app).
Assay [11] has as its system MV4-11. The experiment in a line: Cell cycle arrest in human MV4-11 cells assessed as accumulation at G1 phase at 0.40 uM after 24 hrs by propidium iodide staining based flow cytometry (reference value: 61.01%). Type of assay: functional.
The test system of assay [12] is MV4-11. In words: Cell cycle arrest in human MV4-11 cells assessed as accumulation at S phase at 0.20 uM after 24 hrs by propidium iodide staining based flow cytometry (reference value: 19.07%). Type of assay: functional.
Assay [13] deals with MV4-11. The experiment in a line: Cell cycle arrest in human MV4-11 cells assessed as accumulation at G2/M phase at 0.04 uM after 24 hrs by propidium iodide staining based flow cytometry (reference value: 17.94%). Type of assay: functional.
Assay [14] addresses Dual specificity tyrosine-phosphorylation-regulated kinase 1B (Homo sapiens) (UniProt Q9Y463). In words: Inhibition of DYRK1B (unknown origin) assessed as residual activity at 10 uM; values are per cent of control.
Assay [15] deals with Homeodomain-interacting protein kinase 2 (Homo sapiens) (UniProt Q9H2X6). The experiment in a line: Inhibition of recombinant human N-terminal His6-tagged HIPK2 (165 to 564 amino acid residues) expressed in baculovirus infected Sf21 insect cells assessed as residual activity at 10 uM; values are per cent of control.
The test system of assay [16] is MV4-11. The experiment in a line: Cell cycle arrest in human MV4-11 cells assessed as accumulation at G2/M phase at 0.20 uM after 24 hrs by propidium iodide staining based flow cytometry (reference value: 17.94%). Type of assay: functional.
For assay [17], the target named is Cyclin-dependent kinase 1/cyclin B1 (Homo sapiens, UniProt P06493). In words: (§4) Inhibition of CDK1/cyclin B (unknown origin) in presence of [gamma-33P]-ATP […]. The settings on record: read-out: Ki(app). Type of assay: protein-complex assay.
For assay [18], the target named is Receptor-type tyrosine-protein kinase FLT3 (Homo sapiens) (UniProt P36888). In words: Inhibition of recombinant human N-terminal GST-tagged Flt3 (564 to end amino acid residues) expressed in baculovirus infected Sf21 insect cells assessed as residual activity at 10 uM; values are per cent of control.
Assay [19] deals with MV4-11. The experiment in a line: Cell cycle arrest in human MV4-11 cells assessed as accumulation at S phase at 0.04 uM after 24 hrs by propidium iodide staining based flow cytometry (reference value: 19.07%). Type of assay: functional.
Assay [20] addresses MAP kinase-interacting serine/threonine-protein kinase 2 (Homo sapiens) (UniProt Q9HBH9). The experiment in a line: Inhibition of recombinant full-length human N-terminal His6-tagged Mnk2 expressed in baculovirus infected Sf21 insect cells assessed as residual activity at 10 uM; values are per cent of control.
Assay [21] has as its system MV4-11. In words: Cell cycle arrest in human MV4-11 cells assessed as accumulation at G1 phase at 0.20 uM after 24 hrs by propidium iodide staining based flow cytometry (reference value: 61.01%). Type of assay: functional.
The test system of assay [22] is MV4-11. The experiment in a line: Growth inhibition of human MV4-11 cells after 72 hrs by resazurin assay. The assay is classed as functional. The settings on record: MV4-11, 72 h. Summed up: as §1
Background: Resazurin is reduced to fluorescent resorufin, in cell work by metabolically active cells.

Assay [23] concerns the target Fibroblast growth factor receptor 1 (Homo sapiens) (UniProt P11362). The experiment in a line: Inhibition of recombinant human N-terminal GST-tagged FGFR1 (456 to 765 amino acid residues) expressed in baculovirus infected Sf21 insect cells assessed as residual activity at 10 uM; values are per cent of control.
For assay [24], the target named is Vascular endothelial growth factor receptor 3 (Homo sapiens) (UniProt P35916). In words: Inhibition of recombinant human N-terminal GST-tagged Flt4 (800 to end amino acid residues) expressed in baculovirus infected Sf21 insect cells assessed as residual activity at 10 uM; values are per cent of control.
The test system of assay [25] is MV4-11. In words: Cell cycle arrest in human MV4-11 cells assessed as accumulation at G2/M phase at 0.40 uM after 24 hrs by propidium iodide staining based flow cytometry (reference value: 17.94%). Type of assay: functional.
Assay [26] has as its target Homeodomain-interacting protein kinase 2 (Homo sapiens) (UniProt Q9H2X6). The experiment in a line: Inhibition of recombinant human N-terminal His6-tagged HIPK2 (165 to 564 amino acid residues) expressed in baculovirus infected Sf21 insect cells assessed as residual activity at 10 uM.
Assay [27] has as its target Dual specificity tyrosine-phosphorylation-regulated kinase 1A (Rattus norvegicus) (UniProt Q63470). In words: Inhibition of recombinant rat N-terminal GST-tagged DYRK1A (1 to 499 amino acid residues) expressed in Escherichia coli assessed as residual activity at 10 uM.
Assay [28] addresses Dual specificity tyrosine-phosphorylation-regulated kinase 1B (Homo sapiens) (UniProt Q9Y463). The experiment in a line: Inhibition of DYRK1B (unknown origin) assessed as residual activity at 10 uM.
The target in assay [29] is Cyclin-dependent kinase 7/ cyclin H (Homo sapiens) (UniProt P51946+P50613). The assay is described as §3. The assay is classed as protein-complex assay.
Assay [30] has as its target Cyclin-dependent kinase 1/cyclin B1 (Homo sapiens) (UniProt P06493+P14635). The description is as §4. The assay is classed as protein-complex assay.
For the next assay, the target named is CDK6/cyclin D3 (Homo sapiens, UniProt Q00534). The experiment in a line: Inhibition of CDK6/cyclin D3 (unknown origin) in presence of [gamma-33P]-ATP […]. Type of assay: protein-complex assay. The settings on record: read-out: Ki(app).
The target in the next assay is CDK9/cyclin T1 (Homo sapiens, UniProt P50750). The experiment in a line: Inhibition of CDK9/cyclin T1 (unknown origin) in presence of [gamma-33P]-ATP […]. The assay is classed as protein-complex assay. Particulars: read-out: Ki(app).
Assay [31] addresses Cyclin-dependent kinase 4/cyclin D1 (Homo sapiens, UniProt P11802). The experiment in a line: Inhibition of CDK4/cyclin D1 (unknown origin) in presence of [gamma-33P]-ATP […]. Type of assay: protein-complex assay. The settings on record: read-out: Ki(app).
The target of assay [32] is CDK2/Cyclin A2 (Homo sapiens) (UniProt P24941+P20248). Described as §2. Type of assay: protein-complex assay.

Chain of Dual specificity tyrosine-phosphorylation-regulated kinase 1B (Homo sapiens) (Q9Y463 whole entry, looked up, the tested form may be a part): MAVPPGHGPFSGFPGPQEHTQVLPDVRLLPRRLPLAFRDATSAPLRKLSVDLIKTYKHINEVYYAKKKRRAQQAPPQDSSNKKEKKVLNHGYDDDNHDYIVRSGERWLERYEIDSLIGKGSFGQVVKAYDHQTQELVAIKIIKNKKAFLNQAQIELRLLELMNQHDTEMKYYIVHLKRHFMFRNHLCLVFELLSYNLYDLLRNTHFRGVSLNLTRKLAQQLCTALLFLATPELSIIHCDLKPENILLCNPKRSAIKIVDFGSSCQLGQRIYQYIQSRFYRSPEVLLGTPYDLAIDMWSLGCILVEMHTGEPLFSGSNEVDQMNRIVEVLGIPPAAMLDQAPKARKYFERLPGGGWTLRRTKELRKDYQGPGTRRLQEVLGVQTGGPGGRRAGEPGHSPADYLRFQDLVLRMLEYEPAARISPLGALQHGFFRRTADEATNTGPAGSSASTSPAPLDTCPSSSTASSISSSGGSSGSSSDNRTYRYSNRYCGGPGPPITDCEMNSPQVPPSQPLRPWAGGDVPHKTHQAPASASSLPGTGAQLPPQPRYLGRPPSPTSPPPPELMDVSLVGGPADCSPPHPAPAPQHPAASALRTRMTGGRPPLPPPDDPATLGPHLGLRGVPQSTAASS
Chain of Homeodomain-interacting protein kinase 2 (Homo sapiens) (Q9H2X6 whole entry, looked up, the tested form may be a part): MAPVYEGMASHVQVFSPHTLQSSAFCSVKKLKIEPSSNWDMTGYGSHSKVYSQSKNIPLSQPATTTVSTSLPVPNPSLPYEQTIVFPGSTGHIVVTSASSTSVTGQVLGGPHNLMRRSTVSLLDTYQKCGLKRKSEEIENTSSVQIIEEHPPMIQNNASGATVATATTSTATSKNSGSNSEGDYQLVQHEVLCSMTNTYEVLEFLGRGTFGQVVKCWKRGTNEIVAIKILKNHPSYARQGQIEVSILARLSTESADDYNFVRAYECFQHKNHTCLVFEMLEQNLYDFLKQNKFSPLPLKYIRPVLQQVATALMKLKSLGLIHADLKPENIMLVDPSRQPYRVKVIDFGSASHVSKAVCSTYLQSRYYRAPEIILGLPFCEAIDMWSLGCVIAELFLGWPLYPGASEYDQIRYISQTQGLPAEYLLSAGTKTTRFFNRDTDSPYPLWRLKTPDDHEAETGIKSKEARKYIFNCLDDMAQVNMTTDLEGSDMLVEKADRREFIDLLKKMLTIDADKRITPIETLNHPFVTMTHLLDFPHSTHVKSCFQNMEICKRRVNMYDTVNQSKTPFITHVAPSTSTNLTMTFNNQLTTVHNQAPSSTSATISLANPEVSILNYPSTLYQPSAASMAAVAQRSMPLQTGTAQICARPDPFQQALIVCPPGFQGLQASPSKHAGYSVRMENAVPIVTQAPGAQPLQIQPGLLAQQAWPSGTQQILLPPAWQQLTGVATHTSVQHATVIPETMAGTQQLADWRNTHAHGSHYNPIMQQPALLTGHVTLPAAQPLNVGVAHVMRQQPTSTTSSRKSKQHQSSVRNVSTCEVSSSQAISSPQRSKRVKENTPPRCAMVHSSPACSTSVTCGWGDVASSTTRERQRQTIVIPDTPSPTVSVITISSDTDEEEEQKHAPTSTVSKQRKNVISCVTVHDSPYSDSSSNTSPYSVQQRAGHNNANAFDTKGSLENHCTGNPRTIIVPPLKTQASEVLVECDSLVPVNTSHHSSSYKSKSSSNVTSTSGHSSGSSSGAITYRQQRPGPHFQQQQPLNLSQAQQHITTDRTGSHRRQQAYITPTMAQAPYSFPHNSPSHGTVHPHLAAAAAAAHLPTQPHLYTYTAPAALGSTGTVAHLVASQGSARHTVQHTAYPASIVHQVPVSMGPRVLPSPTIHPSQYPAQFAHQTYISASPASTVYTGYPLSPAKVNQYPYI
Chain of Receptor-type tyrosine-protein kinase FLT3 (Homo sapiens) (P36888 whole entry): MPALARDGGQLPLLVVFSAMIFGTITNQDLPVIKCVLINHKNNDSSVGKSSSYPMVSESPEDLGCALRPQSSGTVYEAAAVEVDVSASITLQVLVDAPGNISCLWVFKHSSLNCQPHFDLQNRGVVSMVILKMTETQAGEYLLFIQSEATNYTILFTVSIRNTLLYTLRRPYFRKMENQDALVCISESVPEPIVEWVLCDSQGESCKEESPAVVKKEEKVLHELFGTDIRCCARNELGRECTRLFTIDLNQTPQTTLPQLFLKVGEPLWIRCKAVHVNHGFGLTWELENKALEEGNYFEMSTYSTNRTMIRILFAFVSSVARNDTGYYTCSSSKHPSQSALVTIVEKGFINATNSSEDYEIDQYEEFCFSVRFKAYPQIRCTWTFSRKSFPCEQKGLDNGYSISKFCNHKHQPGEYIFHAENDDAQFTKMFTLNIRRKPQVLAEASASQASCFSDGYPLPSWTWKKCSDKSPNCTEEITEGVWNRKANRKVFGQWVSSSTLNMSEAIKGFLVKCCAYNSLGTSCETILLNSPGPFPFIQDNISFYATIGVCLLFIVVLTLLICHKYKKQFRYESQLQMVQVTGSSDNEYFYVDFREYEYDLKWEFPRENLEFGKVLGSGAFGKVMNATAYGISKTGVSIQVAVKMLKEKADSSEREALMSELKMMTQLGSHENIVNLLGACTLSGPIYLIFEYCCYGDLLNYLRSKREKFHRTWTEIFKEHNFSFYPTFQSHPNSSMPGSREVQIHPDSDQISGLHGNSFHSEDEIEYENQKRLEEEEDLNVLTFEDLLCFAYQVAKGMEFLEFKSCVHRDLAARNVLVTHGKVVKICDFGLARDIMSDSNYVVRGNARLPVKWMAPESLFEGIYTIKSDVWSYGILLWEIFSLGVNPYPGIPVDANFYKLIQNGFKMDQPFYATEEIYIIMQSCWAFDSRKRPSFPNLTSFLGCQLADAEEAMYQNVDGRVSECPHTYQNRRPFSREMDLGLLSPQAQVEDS
Chain of Cyclin-dependent kinase 7/ cyclin H (P51946 whole entry): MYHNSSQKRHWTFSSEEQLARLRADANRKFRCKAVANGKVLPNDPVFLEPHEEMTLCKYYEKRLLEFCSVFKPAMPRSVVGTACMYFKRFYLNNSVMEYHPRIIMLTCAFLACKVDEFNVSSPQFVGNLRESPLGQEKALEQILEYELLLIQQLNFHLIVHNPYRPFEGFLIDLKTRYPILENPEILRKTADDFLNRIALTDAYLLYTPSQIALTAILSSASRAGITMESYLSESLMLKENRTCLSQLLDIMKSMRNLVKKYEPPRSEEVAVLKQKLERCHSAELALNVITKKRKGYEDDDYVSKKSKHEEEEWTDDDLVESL
Chain of Cyclin-dependent kinase 7/ cyclin H (P50613 whole entry): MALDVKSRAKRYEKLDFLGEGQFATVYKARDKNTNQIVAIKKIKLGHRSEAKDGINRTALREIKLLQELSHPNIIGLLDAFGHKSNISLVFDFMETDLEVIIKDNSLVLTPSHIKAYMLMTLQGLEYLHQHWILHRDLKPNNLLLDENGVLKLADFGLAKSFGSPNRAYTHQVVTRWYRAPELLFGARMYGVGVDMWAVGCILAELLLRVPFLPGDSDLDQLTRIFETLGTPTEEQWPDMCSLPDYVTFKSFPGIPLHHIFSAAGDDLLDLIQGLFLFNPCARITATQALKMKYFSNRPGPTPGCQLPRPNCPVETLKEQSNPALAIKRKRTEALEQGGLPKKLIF
Chain of Cyclin-dependent kinase 1/cyclin B1 (Homo sapiens) (P06493 whole entry, looked up): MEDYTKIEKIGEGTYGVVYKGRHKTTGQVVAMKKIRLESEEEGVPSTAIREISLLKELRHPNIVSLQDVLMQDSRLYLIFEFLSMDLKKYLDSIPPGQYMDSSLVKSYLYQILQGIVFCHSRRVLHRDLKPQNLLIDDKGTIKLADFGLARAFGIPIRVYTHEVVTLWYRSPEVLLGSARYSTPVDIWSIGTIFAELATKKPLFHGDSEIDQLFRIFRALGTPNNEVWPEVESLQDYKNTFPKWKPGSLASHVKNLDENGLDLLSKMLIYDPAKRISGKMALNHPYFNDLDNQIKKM
Chain of Cyclin-dependent kinase 1/cyclin B1 (Homo sapiens) (P14635 whole entry, looked up): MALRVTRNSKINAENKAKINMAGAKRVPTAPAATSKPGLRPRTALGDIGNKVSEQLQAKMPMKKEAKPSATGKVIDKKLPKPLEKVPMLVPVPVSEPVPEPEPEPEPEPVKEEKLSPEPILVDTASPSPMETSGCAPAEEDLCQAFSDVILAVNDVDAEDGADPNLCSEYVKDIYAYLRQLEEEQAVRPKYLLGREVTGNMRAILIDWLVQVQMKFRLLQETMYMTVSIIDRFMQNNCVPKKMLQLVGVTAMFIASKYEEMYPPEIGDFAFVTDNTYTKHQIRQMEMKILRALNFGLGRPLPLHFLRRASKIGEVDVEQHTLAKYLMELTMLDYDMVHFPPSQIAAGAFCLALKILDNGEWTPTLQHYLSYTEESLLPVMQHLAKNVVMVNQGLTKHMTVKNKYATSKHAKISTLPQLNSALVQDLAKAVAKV
Chain of Cyclin-dependent kinase 1/cyclin B1 (P06493 whole entry): as the sequence (P06493 whole entry, looked up) above
Chain of Cyclin-dependent kinase 1/cyclin B1 (P14635 whole entry, further chain): as the sequence (P14635 whole entry, looked up) above
Chain of Serine/threonine-protein kinase pim-1 (Homo sapiens) (P11309 whole entry, looked up): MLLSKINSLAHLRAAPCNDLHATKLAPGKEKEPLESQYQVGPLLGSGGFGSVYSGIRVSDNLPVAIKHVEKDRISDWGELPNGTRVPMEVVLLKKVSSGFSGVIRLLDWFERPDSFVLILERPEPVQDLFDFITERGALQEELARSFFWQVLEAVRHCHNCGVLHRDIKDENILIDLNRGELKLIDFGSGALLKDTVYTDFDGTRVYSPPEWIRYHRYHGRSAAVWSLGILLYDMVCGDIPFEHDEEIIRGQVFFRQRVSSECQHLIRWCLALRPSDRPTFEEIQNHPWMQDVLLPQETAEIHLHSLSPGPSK

Take `Cc1nc(NC2CCCC2)sc1-c1ccnc(Nc2ccc(N3CCNCC3)cn2)n1`: the Activity in the assay with MV4-11 [1] was 5.9%; in the assay on MV4-11 [3], 64.05%; in the assay with MV4-11 [4], 4.23%; in the assay on MV4-11 [5], “Dose-dependent effect”; with MV4-11 [7] it was 4.01%; in the assay with MV4-11 [9], 6.3%. Also, the Activity is reported as 85 - 85.24% with MV4-11 [11]; 13.52% with MV4-11 [12]; 12.73% with MV4-11 [13]; 9.96% in the assay on MV4-11 [16]; 17.01% in the assay on MV4-11 [19]; 72.09% in the assay with MV4-11 [21]. For the same compound, the Activity in the assay on MV4-11 [25] turned out to be 4.7%. The residual activity (in assay [2]; in the assay listed under Homo sapiens; in assay [6]; in [8]; in assay [14]; in assay [15]) was below 10% in each case. Besides, the residual activity in assay [18], in assay [20], in assay [23] and in [24] was below 10% throughout. For the same compound, the 50% growth inhibitory concentration (GI50) in the assay with MDA-MB-453 is 70 nM; in the assay with MV4-11 [22], 23 nM. Besides, the Ki at CDK2/Cyclin A2 was above 5000 nM; in assay [10], 1110 nM; in assay [17] it was above 5000 nM.

With `Cc1nc(NC2CCCC2)sc1-c1nc(Nc2ccc(N3CCC(N(C)C)CC3)cn2)ncc1F`, the inhibition result in assay [26], in assay [27] and in assay [28] was “Active” each time. For the same compound, the GI50 with MDA-MB-453 came out at 356 nM; with MV4-11 [22] it was 454 nM. The “Ki(app)” value in [29] and in assay [30] was “inactive” throughout.

Consider `Cc1nc(NC2CCCC2)sc1-c1nc(Nc2ccc(N3CCN(C)CC3)cn2)ncc1F`, for which the residual activity (in assay [2]; in the assay listed under Homo sapiens; in [6]; in assay [8]; in [14]; in assay [15]) was below 10% each time. For the same compound, the residual activity in assay [18], in assay [20], in assay [23] and in [24] was below 10% each time. The Ki came to 3 nM on CDK6/cyclin D3; 103 nM at CDK2/Cyclin A2; 505 nM on CDK9/cyclin T1; 2020 nM in assay [10]; 2330 nM in assay [17]; 1 nM in assay [31]. The GI50 came out at 202 nM with MDA-MB-453 and 73 nM with MV4-11 [22].

In the case of `Cc1nc(Nc2ccccc2)sc1-c1ccnc(Nc2ccc(N3CCN(C)CC3)cn2)n1`, the concentration for 50% growth inhibition (GI50) in the assay on MDA-MB-453 came out at 494 nM; with MV4-11 [22], 508 nM. Besides, the “Ki(app)” value in [32], in [29] and in [30] was “inactive” in each case. Also, the Ki on CDK9/cyclin T1 was above 5000 nM.

In general, residual activity refers to the signal under treatment as a percentage of the control signal. A word on the GI50: it is the concentration at which growth is held to half of that of the control. A high value points to lower sensitivity of the cells.
